Format in all cases: cell-based
Data set [1] addresses T1, Peroxisome proliferator-activated receptor gamma (Mus musculus) (UniProt P37238).
T1 sequence (whole entry): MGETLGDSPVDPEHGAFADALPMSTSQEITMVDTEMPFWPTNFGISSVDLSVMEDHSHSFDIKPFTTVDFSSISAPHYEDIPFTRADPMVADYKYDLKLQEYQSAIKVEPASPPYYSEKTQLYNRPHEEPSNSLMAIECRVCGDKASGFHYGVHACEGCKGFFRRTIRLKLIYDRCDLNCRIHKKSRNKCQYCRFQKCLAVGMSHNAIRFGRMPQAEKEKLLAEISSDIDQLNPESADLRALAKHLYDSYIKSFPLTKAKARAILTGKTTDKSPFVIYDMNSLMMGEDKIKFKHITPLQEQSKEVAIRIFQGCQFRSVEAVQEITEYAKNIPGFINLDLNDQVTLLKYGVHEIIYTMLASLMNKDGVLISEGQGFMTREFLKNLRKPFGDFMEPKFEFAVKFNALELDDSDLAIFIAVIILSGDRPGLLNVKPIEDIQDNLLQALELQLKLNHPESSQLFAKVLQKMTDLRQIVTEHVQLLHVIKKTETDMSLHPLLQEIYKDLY
In words: Agonist activity at PPARgamma in LPS-stimulated mouse RAW264.7 cells assessed as inhibition of NF-kappaB p65 phosphorylation pretreated with compound for 1 hr followed by LPS stimulation for 30 mins by Western blot assay. Summed up:
(§1)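 For the antagonist arm, GW9662 (10 μM) was added 1 h before. Phospho-p65 read by Western blot on 10% SDS-PAGE, β-actin reference; three independent experiments.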

For data set [2], the target named is T1, Peroxisome proliferator-activated receptor gamma (Mus musculus). Nature of the data set: Agonist activity at PPARgamma in LPS-stimulated mouse RAW264.7 cells assessed as inhibition of NF-kappaB signaling by measuring reduction in NO production pretreated with compound for 1 hr followed by LPS stimulation measured after 24 hrs by Griess assay. The gist of the method:
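Supernatant mixed 1:1 with Griess reagent, 20 min at 37 °C in the dark, A520; nitrite quantified against 0–100 μM sodium nitrite standards.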
A general note: Nitrite, measured by Griess reagent, commonly stands in for NO production.

For data set [3] the target is unchanged. Nature of the data set: Agonist activity at PPARgamma in LPS-stimulated mouse RAW264.7 cells assessed as inhibition of NF-kappaB signaling by measuring reduction in IL-1beta mRNA level at 50 uM pretreated with compound for 1 hr followed by LPS stimulation for 6 hrs by RT-PCR analysis relative to control. Summed up: (§2)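 Trizol RNA, M-MLV cDNA, 27-cycle PCR, agarose gel with ethidium bromide stain; GAPDH as internal control. Three independent experiments.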

The target is the same in data set [4]. Nature of the data set: Agonist activity at PPARgamma in LPS-stimulated mouse RAW264.7 cells assessed as inhibition of NF-kappaB signaling by measuring reduction in TNFalpha mRNA level at 50 uM pretreated with compound for 1 hr followed by LPS stimulation for 6 hrs by RT-PCR analysis relative to control. The gist of the method: as §2
Another data set deals with RAW264.7. Nature of the data set: Cytotoxicity against mouse RAW264.7 cells assessed as reduction in cell viability up to 50 uM after 24 hrs by WST assay. Particulars: raw264.7, 24 h. Summed up: (§3)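 Cells in high-glucose DMEM/10% heat-inactivated FBS with penicillin-streptomycin at 37 °C, 5% CO2; seeded 12 h, then exposed to compound for 24 h. WST reagent 1 h at 37 °C, absorbance at 450 nm.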

In data set [5] the target is T1, Peroxisome proliferator-activated receptor gamma (Mus musculus). In words: Agonist activity at PPARgamma in mouse RAW264.7 cells assessed as increase in protein expression level in nuclear fractions at 30 uM after 24 hrs by Western blot assay relative to control. The gist of the method:
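Treated RAW 264.7 cells at 10 or 30 μM for 24 h, with rosiglitazone 10 or 30 μM as comparator. Nuclear fractions isolated by NE-PER extraction, protein by BCA, PPAR-γ by Western blot normalized to nuclear TFIIB; three independent experiments.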
On the technique in general: A western blot detects proteins with antibodies after separation by electrophoresis.

For data set [6] the target is unchanged. In words: Agonist activity at PPARgamma in LPS-stimulated mouse RAW264.7 cells assessed as inhibition of NF-kappaB p65 phosphorylation at 30 uM pretreated with compound for 1 hr followed by LPS stimulation for 30 mins by Western blot assay relative to control. Summed up:
as §1

For data set [7], the target named is T2, Peroxisome proliferator-activated receptor gamma (Homo sapiens) (UniProt P37231).
T2 sequence (whole entry): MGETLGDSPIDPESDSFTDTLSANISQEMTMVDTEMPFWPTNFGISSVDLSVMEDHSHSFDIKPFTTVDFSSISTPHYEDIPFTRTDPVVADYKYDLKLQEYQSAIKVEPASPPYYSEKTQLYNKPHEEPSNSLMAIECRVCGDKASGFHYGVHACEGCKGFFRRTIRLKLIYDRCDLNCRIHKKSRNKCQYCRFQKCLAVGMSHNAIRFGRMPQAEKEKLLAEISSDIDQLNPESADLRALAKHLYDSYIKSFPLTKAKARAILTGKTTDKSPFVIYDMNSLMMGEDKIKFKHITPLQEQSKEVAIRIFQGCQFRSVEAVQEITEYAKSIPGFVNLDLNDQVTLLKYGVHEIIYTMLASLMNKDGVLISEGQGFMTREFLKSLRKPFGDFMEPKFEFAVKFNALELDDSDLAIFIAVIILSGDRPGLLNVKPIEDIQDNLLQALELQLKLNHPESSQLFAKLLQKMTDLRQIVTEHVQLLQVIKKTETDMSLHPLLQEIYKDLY
Nature of the data set: Agonist activity at full length human flag-tagged PPARgamma1 […] expressed in rat Ac2F cells coexpressing PPRE-X3-TK after 6 hrs by one-glo luciferase reporter gene assay. Summed up:
(§4)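 Rat Ac2F cells at 70–80% confluence transfected by Lipofectamine 2000 with PPRE-X3-TK-luc (1 μg/well) plus pFlag-PPAR-γ1 or pcDNA3 (0.1 μg/well), 4 h, then 10 h in complete medium. Compound (5, 10, 20 μM) or rosiglitazone 5 μM added for 6 h in serum-free medium; ONE-Glo luminescence as fold of control, n = 3.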
On the technique in general: In a reporter assay the amount or activity of a reporter protein is the signal.

Data set [8] concerns the target T1, Peroxisome proliferator-activated receptor gamma (Mus musculus). Nature of the data set: Agonist activity at PPARgamma in LPS-stimulated mouse RAW264.7 cells assessed as inhibition of NF-kappaB signaling by measuring reduction in IL-1beta production pretreated with compound for 1 hr followed by LPS stimulation measured after 24 hrs by ELISA.
The target is the same in data set [9]. Nature of the data set: Agonist activity at PPARgamma in LPS-stimulated mouse RAW264.7 cells assessed as inhibition of NF-kappaB signaling by measuring reduction in iNOS mRNA level pretreated with compound for 1 hr followed by LPS stimulation for 6 hrs by RT-PCR analysis. The gist of the method: as §2
Data set [10] shares this target. In words: Agonist activity at PPARgamma in LPS-stimulated mouse RAW264.7 cells assessed as inhibition of NF-kappaB signaling by measuring reduction in TNFalpha mRNA level pretreated with compound for 1 hr followed by LPS stimulation for 6 hrs by RT-PCR analysis. The gist of the method:
as §2

For data set [11] the target is unchanged. Nature of the data set: Agonist activity at PPARgamma in LPS-stimulated mouse RAW264.7 cells assessed as inhibition of NF-kappaB signaling by measuring reduction in IL-1beta mRNA level pretreated with compound for 1 hr followed by LPS stimulation for 6 hrs by RT-PCR analysis. The gist of the method:
as §2

Data set [12] has the same target. Nature of the data set: Agonist activity at PPARgamma in LPS-stimulated mouse RAW264.7 cells assessed as inhibition of NF-kappaB signaling by measuring reduction in TNFalpha production pretreated with compound for 1 hr followed by LPS stimulation measured after 3 hrs by ELISA.
Data set [13] has the same target. Nature of the data set: Agonist activity at PPARgamma in LPS-stimulated mouse RAW264.7 cells assessed as inhibition of NF-kappaB signaling by measuring reduction in iNOS protein level pretreated with compound for 1 hr followed by LPS stimulation measured after 24 hrs by Western blot analysis.
The target of data set [14] is T2, Peroxisome proliferator-activated receptor gamma (Homo sapiens). Nature of the data set: Agonist activity at full length human flag-tagged PPARgamma1 […] expressed in rat Ac2F cells coexpressing PPRE-X3-TK at 20 uM after 6 hrs by one-glo luciferase reporter gene assay relative to control. Summed up:
as §4

In data set [15] the target is T1, Peroxisome proliferator-activated receptor gamma (Mus musculus). Nature of the data set: Agonist activity at PPARgamma in LPS-stimulated mouse RAW264.7 cells assessed as inhibition of NF-kappaB signaling by measuring reduction in COX2 mRNA level at 50 uM pretreated with compound for 1 hr followed by LPS stimulation for 6 hrs by RT-PCR analysis relative to control. Summed up: as §2

For data set [16] the target is unchanged. In words: Agonist activity at PPARgamma in LPS-stimulated mouse RAW264.7 cells assessed as inhibition of NF-kappaB signaling by measuring reduction in IL-6 mRNA level pretreated with compound for 1 hr followed by LPS stimulation for 6 hrs by RT-PCR analysis. The gist of the method:
as §2

Data set [17] shares this target. Nature of the data set: Agonist activity at PPARgamma in LPS-stimulated mouse RAW264.7 cells assessed as inhibition of NF-kappaB signaling by measuring reduction in COX2 protein level pretreated with compound for 1 hr followed by LPS stimulation measured after 24 hrs by Western blot analysis.
Data set [18] shares this target. In words: Agonist activity at PPARgamma in LPS-stimulated mouse RAW264.7 cells assessed as inhibition of NF-kappaB signaling by measuring reduction in COX2 mRNA level pretreated with compound for 1 hr followed by LPS stimulation for 6 hrs by RT-PCR analysis. Summed up:
as §2

Data set [19] shares this target. In words: Agonist activity at PPARgamma in LPS-stimulated mouse RAW264.7 cells assessed as inhibition of NF-kappaB signaling by measuring reduction in iNOS mRNA level at 50 uM pretreated with compound for 1 hr followed by LPS stimulation for 6 hrs by RT-PCR analysis relative to control. Summed up: as §2
The nature of data set [20]: Cytotoxicity against rat Ac2F cells assessed as reduction in cell viability up to 50 uM after 24 hrs by WST assay. The gist of the method:
as §3

The target in data set [21] is T1, Peroxisome proliferator-activated receptor gamma (Mus musculus). Nature of the data set: Agonist activity at PPARgamma in LPS-stimulated mouse RAW264.7 cells assessed as inhibition of NF-kappaB signaling by measuring reduction in IL-6 mRNA level at 50 uM pretreated with compound for 1 hr followed by LPS stimulation for 6 hrs by RT-PCR analysis relative to control. Summed up:
as §2

The target is the same in data set [22]. Nature of the data set: Agonist activity at PPARgamma in LPS-stimulated mouse RAW264.7 cells assessed as inhibition of NF-kappaB p65 phosphorylation at 30 uM pretreated with compound for 1 hr followed by LPS stimulation for 30 mins in presence of PPARgamma antagonist GW9662 by Western blot assay. The gist of the method: as §1
For data set [23] the target is unchanged. In words: Agonist activity at PPARgamma in LPS-stimulated mouse RAW264.7 cells assessed as inhibition of NF-kappaB signaling by measuring reduction in IL-6 production pretreated with compound for 1 hr followed by LPS stimulation measured after 24 hrs by ELISA.

Molecules are shown by their SMILES. Activity calls are given as the source filed them. The calls are words filed in the database; no cut-off is given here.

In the case of `COC(=O)CC/C(C)=C/CC/C(C)=C/Cc1cc(O)c(C)cc1O`, the inhibition result in data set [1], in [2], in [8], in data set [9], in data set [10] and in data set [11] was “Dose-dependent effect” throughout. In addition, the inhibition result in data set [12], in [13], in data set [16], in data set [17], in [18] and in data set [23] was “Dose-dependent effect” throughout. Also, the fold change (FC) was found to be 2.5 in data set [3]; 2 in data set [4]; 1.8 in data set [5]; 2.8 in data set [6]; 3 in data set [14]; 2 in data set [15]. The fold change (FC) in data set [19] and in [21] was 5 in each case. The Activity result with RAW264.7 is “Non-Toxic”; in [7], “Dose-dependent effect”; in data set [20], “Non-Toxic”. In addition, the inhibition result in [22] was “inactive”.

Consider `CN(CCOc1ccc(CC2SC(=O)NC2=O)cc1)c1ccccn1` (stereo not given), for which the fold change (FC) in data set [5] was 2.3.

These data come from ChEMBL document CHEMBL4138282, “An Anti-Inflammatory PPAR-γ Agonist from the Jellyfish-Derived Fungus Penicillium chrysogenum J08NF-4” (J Nat Prod, 2018).
